≈ marks a conversion by molar mass, not a printed value.
Key:
Type in all cases: functional, cell-based
[1] = Cytotoxicity against human Hep G2 cells by MTT colorimetric method; conditions: HepG2
Procedure, shortened: (§1)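 Human cancer cell lines were obtained from ATCC. Cytotoxicity was measured by the MTT [3-(4,5-dimethylthiazol-2-yl)-2,5-diphenyltetrazolium bromide] colorimetric method.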

MDA-MB-231 = experiment: Cytotoxicity against human MDA-MB-231 cells by MTT colorimetric method; procedure, shortened: as §1
MCF7 = experiment: Cytotoxicity against human MCF7 cells by MTT colorimetric method; procedure, shortened: as §1
A549 = experiment: Cytotoxicity against human A549 cells by MTT colorimetric method; procedure, shortened: as §1

| Structure (SMILES) | IC50 [1] | IC50 (MDA-MB-231) | IC50 (MCF7) | IC50 (A549) |
| --- | --- | --- | --- | --- |
| COc1cccc2c1C(=O)c1c(O)c3c(c(O)c1C2=O)C[C@@](O)(C(=O)CO)C[C@@H]3O[C@H]1C[C@H](N)[C@H](O)[C@H](C)O1 [DOXORUBICIN] | 0.2 µg/mL (≈ 0.368 µM) | 0.1 µg/mL (≈ 0.184 µM) | 0.3 µg/mL (≈ 0.552 µM) | – |
| C=C1C(=O)O[C@@H]2[C@@H]1C[C@H](O)[C@](C)(O)CC/C=C(\C)CC/C=C(\C)[C@@H]2OC(C)=O [CRASSOLIDE A] | 3.1 µg/mL (≈ 7.9 µM) | 8.6 µg/mL (≈ 21.9 µM) | 8.9 µg/mL (≈ 22.7 µM) | 11.9 µg/mL (≈ 30.3 µM) |
| C=C1C(=O)O[C@H]2C/C(C)=C/CC/C(C)=C/CC[C@@](C)(O)[C@@H](OC(C)=O)C[C@H]12 [CRASSOCOLIDE C] | > 30 µg/mL | > 30 µg/mL | > 30 µg/mL | > 30 µg/mL |
| C=C1C(=O)O[C@H]2C[C@]3(C)O[C@H]3CC/C(C)=C/CC/C(C)=C/C[C@H]12 [LOBOPHYTOLIDE] | 6.3 µg/mL (≈ 19.9 µM) | 2 µg/mL (≈ 6.32 µM) | 2.3 µg/mL (≈ 7.27 µM) | 2.1 µg/mL (≈ 6.64 µM) |
| C=C1C(=O)O[C@H]2C[C@@]3(C)O[C@@H]3CC/C(C)=C/C[C@@H](OC(C)=O)/C(C)=C/C[C@H]12 [CRASSOCOLIDE F] | 2.1 µg/mL (≈ 5.61 µM) | 8.8 µg/mL (≈ 23.5 µM) | 7.4 µg/mL (≈ 19.8 µM) | 3.2 µg/mL (≈ 8.55 µM) |
| C=C1C(=O)O[C@@H]2[C@@H]1C[C@H](OC(C)=O)[C@](C)(O)CC/C=C(\C)CC/C=C(\C)[C@@H]2OC(C)=O [CRASSOCOLIDE B] | 13.1 µg/mL (≈ 30.1 µM) | > 30 µg/mL | 10.3 µg/mL (≈ 23.7 µM) | 12.1 µg/mL (≈ 27.8 µM) |
| C=C1C(=O)O[C@H]2C/C(C)=C/CC/C(C)=C/CC[C@@](C)(O)[C@@H](O)C[C@H]12 [CRASSOCOLIDE D] | > 30 µg/mL | > 30 µg/mL | 15.3 µg/mL (≈ 45.7 µM) | 12.5 µg/mL (≈ 37.4 µM) |

— ChEMBL document CHEMBL1158098, “Crassolides A-F, cembranoids with a trans-fused lactone from the soft coral Sarcophyton crassocaule” (J Nat Prod, 2006)
